Experimental data taken from ChEMBL document CHEMBL1156215, “Homoisoflavonoid derivatives from the roots of Ophiopogon japonicus and their in vitro anti-inflammation activity” (Bioorg Med Chem Lett, 2010).

Columns and labels:
[1] = Antiinflammatory activity in human BEAS2B cells assessed as reduction in IL4 and TNF-alpha-induced eotaxin production at 25 uM after 48 hrs by ELISA treated 2 hrs before IL4 challenge (RVb=456.2 pg/ml)
BEAS-2B [2] = test: Antiinflammatory activity in human BEAS2B cells assessed as inhibition of IL4-induced eotaxin production after 48 hrs by ELISA treated 2 hrs before IL4 challenge; type: functional, cell-based
Procedure, shortened: (§1)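 BEAS-2B cells in RPMI-1640 with 10% FBS at 37 °C, 5% CO2, plated at 5 × 10^5/mL, switched to serum-free RPMI at 80% confluence. Pretreated 2 h with compound (1.0–25.0 μM), then IL-4 (20 ng/mL) alone. Supernatant eotaxin measured by sandwich ELISA after 48 h. Values are the mean of three experiments.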

[3] = Cytotoxicity against human BEAS2B cells at 25 uM after 48 hrs by MTT assay; type: cell-based; conditions: beas-2b
Procedure, shortened: (§2)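 BEAS-2B viability by MTT after 48 h exposure to compound, with or without IL-4.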

[4] = Cytotoxicity against human BEAS2B cells at 25 uM after 48 hrs by MTT assay in the presence of IL4; type: cell-based; conditions: beas-2b
Procedure, shortened: as §2

[5] = Antiinflammatory activity in human BEAS2B cells assessed as inhibition of IL4-induced eotaxin production at 25 uM after 48 hrs by ELISA treated 2 hrs before IL4 challenge; type: functional, BEAS-2B
Procedure, shortened: as §1

BEAS-2B [6] = test: Antiinflammatory activity in human BEAS2B cells assessed as inhibition of IL4 and TNF-alpha-induced eotaxin production after 48 hrs by ELISA treated 2 hrs before IL4 challenge; type: functional, cell-based

SMILES: COc1ccc2ccc(=O)oc2c1CC=C(C)C [OSTHOLE]
- Activity [1]: 80.5 pg/mL

SMILES: COc1c(C)c(O[C@@H]2O[C@H](CO)[C@@H](O)[C@H](O)[C@H]2O)c(C=O)c2c1C(=O)[C@H](Cc1ccc3c(c1)OCO3)CO2 [OPHIOPOGOSIDE B]
- Activity (BEAS-2B [2]): Dose-dependent effect
- Activity [3]: Non-toxic
- Activity [4]: Non-toxic
- Activity [5]: 25.5 pg/mL

SMILES: COc1ccc(C[C@@H]2COc3c(OC)c(O)c(C)c(O)c3C2=O)c(O)c1O [OPHIOPOGONANONE G]
- Activity (BEAS-2B [2]): Dose-dependent effect
- Activity [3]: Non-toxic
- Activity [4]: Non-toxic
- Activity [5]: 30.8 pg/mL

SMILES: Cc1c(O)c2c(c(C=O)c1O[C@@H]1O[C@H](CO)[C@@H](O)[C@H](O)[C@H]1O)OC[C@@H](Cc1ccc3c(c1)OCO3)C2=O [OPHIOPOGOSIDE A]
- Activity (BEAS-2B [2]): Dose-dependent effect
- Activity [3]: Non-toxic
- Activity [4]: Non-toxic
- Activity (BEAS-2B [6]): Dose-dependent effect
- Activity [5]: 28.5 pg/mL
